From ChEMBL document CHEMBL1156500, “Characterization of the metabolic activation of hepatitis C virus nucleoside inhibitor beta-D-2'-Deoxy-2'-fluoro-2'-C-methylcytidine (PSI-6130) and identification of a novel active 5'-triphosphate species” (J Biol Chem, 2007)
Each block holds one molecule with its values, some of them ahead of it. The source made the active and inactive calls. No cut-off for these calls is given here.

Key:
Hepatitis C virus [1] = test: Inhibition of RNA synthesis activity of […] 1b Con1 replicase; design: species or system Hepatitis C virus subtype 1b
Outline: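 Membrane-associated native replication complexes were isolated from 2209-23 replicon cells, with 20 μl reactions. One format used 2.5×10^6 cell equivalents for 60 min. The other used 3.1×10^6 cell equivalents for 90 min in 50 mM HEPES pH 7.5, 5 mM MgCl2, actinomycin D, 1 mM ATP/GTP/CTP, 0.4 μM [α-33P]UTP and a creatine phosphate regeneration system.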

Hepatitis C virus [2] = test: Inhibition of RNA synthesis activity of […]; design: species or system Hepatitis C virus subtype 1b, Con1
Hepatitis C virus [3] = test: Antiviral activity against HCV 1b Con1 in 2209-23 cells after 72 hrs by luciferase based replicon assay; assay type: functional, organism-based, Hepacivirus hominis; settings: genotype 1b Con 1, 2209-23, 72 h
Outline: (§1)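 Huh7-derived 2209-23 cells carrying a bicistronic genotype 1b Con1 subgenomic HCV replicon with a Renilla luciferase reporter of RNA replication. Cells were exposed to compound for 72 h, and dose-dependent reduction of luciferase activity was measured to give IC50.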

Hepatitis C virus [4] = test: Antiviral activity against HCV 1b Con1 in 2209-23 cells upto 100 uM after 72 hrs by luciferase based replicon assay; assay type: functional, organism-based; settings: Hepacivirus hominis, genotype 1b Con 1; outline: as §1

IC50 (Hepatitis C virus [1]): 1190 nM
IC50 (Hepatitis C virus [2]; Hepatitis C virus, Con1): 520 nM
SMILES: C[C@@]1(F)[C@H](O)[C@@H](COP(=O)(O)OP(=O)(O)OP(=O)(O)O)O[C@H]1n1ccc(=O)[nH]c1=O [GS-461203]
Ki (Hepatitis C virus [2]): 141 nM

IC50 (Hepatitis C virus [3]): > 100000 nM
SMILES: C[C@@]1(F)[C@H](O)[C@@H](CO)O[C@H]1n1ccc(=O)[nH]c1=O
Activity (Hepatitis C virus [4]): inactive

SMILES: O=c1ccn([C@@H]2O[C@H](COP(=O)(O)OP(=O)(O)OP(=O)(O)O)[C@@H](O)[C@H]2O)c(=O)[nH]1
Km (Hepatitis C virus [2]; Hepatitis C virus subtype 1b, Con1): 0.37 µM
